# Experimental data pooled from the literature.
# Protocols differ between the studies behind these lines.
# Target: Myosin light chain kinase family member 4 (MYLK4, Homo sapiens, UniProt Q86YV6)
# Sequence (Q86YV6 1-388, as in one of the studies): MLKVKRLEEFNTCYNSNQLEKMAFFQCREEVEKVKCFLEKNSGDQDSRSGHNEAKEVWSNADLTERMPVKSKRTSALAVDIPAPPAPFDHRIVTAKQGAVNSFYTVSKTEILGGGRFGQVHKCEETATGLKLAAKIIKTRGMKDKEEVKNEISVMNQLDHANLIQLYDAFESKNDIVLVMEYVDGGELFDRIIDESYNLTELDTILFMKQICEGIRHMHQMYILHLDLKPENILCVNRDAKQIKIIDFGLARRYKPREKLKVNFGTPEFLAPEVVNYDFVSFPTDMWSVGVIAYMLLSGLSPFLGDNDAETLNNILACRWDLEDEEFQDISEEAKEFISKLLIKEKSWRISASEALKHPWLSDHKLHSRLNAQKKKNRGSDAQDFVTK
Structure (SMILES),observed,mode,method,tested at,endpoint,value
O=C(Nc1cnn(-c2csc(C(=O)NC3COC3)c2)c1)Nc1ccccc1Cl,enzyme activity,inhibitor,,5 µM,remaining activity,85.2%
Fc1cccc(-n2cnc3c(NCc4nc5c(F)c(F)ccc5[nH]4)nc(N4CCOCC4)nc32)c1,binding,,competition with immobilised ligand,10 µM,binding vs control,2.1%
CCCOc1ccc([C@@H]2[C@@H](C(=O)O)[C@H](c3ccc4c(c3)OCO4)CN2CC(=O)Nc2c(CC)cccc2CC)cc1,cell-free assay,,competition with immobilised ligand,1 µM,remaining binding,100%
Nc1ncnc2occ(-c3ccc(NC(=O)Nc4cc(C(F)(F)F)ccc4F)cc3)c12,enzyme activity,inhibitor,,20 µM,remaining activity,48%
O=C(Nc1cnn(-c2csc(C(=O)NC3COC3)c2)c1)Nc1c(F)cccc1Cl,enzyme activity,inhibitor,,5 µM,remaining activity,91.7%
Nc1c(C(=O)NCc2ccc(C(=O)NCCCC3CCCCC3)cc2)cnn1-c1ccccc1,cell-free assay,,competition with immobilised ligand,0.1 µM,remaining binding,100%
O=[N+]([O-])c1cccc2[nH]c(CNc3nc(N4CCOCC4)nc4c3ncn4-c3ccsc3)nc12,binding,,competition with immobilised ligand,10 µM,binding vs control,2.6%
Cc1ccc(C(=O)Nc2ccc(CN3CCN(C)CC3)c(C(F)(F)F)c2)cc1C#Cc1cnc2cccnn12,enzyme activity,inhibitor,,23.5 nM,remaining activity,92%
